Data: ChEMBL document CHEMBL1128319, “Cyclosporin analogs modified in the 3,7,8-positions: substituent effects on peptidylprolyl isomerase inhibition and immunosuppressive activity are nonadditive” (J Med Chem, 1995)

Experiments:
Jurkat = assay: The compound was tested in vitro for inhibition of IL-2 release stimulated with PMA/ionomycin by Jurkat cells.; assay type: functional, cell-based; conditions: Homo sapiens
Summary of the method: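 Jurkat cells at 2 × 10⁵/mL in RPMI-10 (10% heat-inactivated calf serum) with serial compound dilutions, stimulated with PMA 1000 ng/mL plus ionomycin 125 ng/mL, incubated overnight. IL-2 in supernatants quantified by ELISA.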

Mus musculus = organism: Mus musculus; assay: The compound was tested in vitro for inhibition of proliferation in BDF1 mouse spleen cells stimulated with concanavalin A (ConA).; assay type: functional
Summary of the method: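 BDF1 mouse spleen cells, 5 × 10⁶/mL in RPMI-10, given compound dilutions and Con A 5 μg/mL. Cultured 72 h at 37 °C, 5% CO₂, with [³H]thymidine 0.5 μCi over the last 16 h. Incorporated radioactivity counted by scintillation. Quadruplicate means used; viability checked by trypan blue. IC50 derived.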

Compound: C/C=C/CC(C)[C@@H](O)[C@H]1C(=O)N[C@@H](CC)C(=O)N(C)CC(=O)N(C)[C@@H](CC(C)C)C(=O)N[C@@H](C(C)C)C(=O)N(C)[C@@H](CC(C)C)C(=O)N[C@@H](Cc2ccccc2)C(=O)N[C@H](C)C(=O)N(C)[C@@H](CC(C)C)C(=O)N(C)[C@@H](CC(C)C)C(=O)N(C)[C@@H](C(C)C)C(=O)N1C (some centres not stated)
- IC50 (Jurkat): 107 nM
- IC50 (Mus musculus): 248 nM

Compound: C/C=C/CC(C)[C@@H](O)[C@H]1C(=O)N[C@@H](CC)C(=O)N(C)CC(=O)N(C)[C@@H](CC(C)C)C(=O)N[C@@H](C(C)C)C(=O)N(C)[C@@H](CC(C)C)C(=O)N[C@@H](Cc2ccccc2)C(=O)N[C@H](CO)C(=O)N(C)[C@@H](CC(C)C)C(=O)N(C)[C@@H](CC(C)C)C(=O)N(C)[C@@H](C(C)C)C(=O)N1C (some centres not stated)
- IC50 (Jurkat): 21 nM
- IC50 (Mus musculus): 105 nM

Compound: C/C=C/C[C@@H](C)[C@@H](O)[C@H]1C(=O)N[C@@H](CC)C(=O)N(C)CC(=O)N(C)[C@@H](CC(C)C)C(=O)N[C@@H](C(C)C)C(=O)N(C)C(CC(C)C)C(=O)N[C@@H](C)C(=O)N[C@H](C)C(=O)N(C)C(CC(C)C)C(=O)N(C)[C@@H](CC(C)C)C(=O)N(C)C(C(C)C)C(=O)N1C (single isomer, unassigned) [CYCLOSPORINE]
- IC50 (Jurkat): 12 nM

Compound: C/C=C/CC(C)C(O)[C@H]1C(=O)N[C@@H](CC)C(=O)N(C)[C@H](C)C(=O)N(C)[C@@H](CC(C)C)C(=O)N[C@@H](C(C)C)C(=O)N(C)[C@@H](CC(C)C)C(=O)N[C@@H](Cc2ccccc2)C(=O)N[C@H](C)C(=O)N(C)[C@@H](CC(C)C)C(=O)N(C)[C@@H](CC(C)C)C(=O)N(C)[C@@H](C(C)C)C(=O)N1C (some centres not stated)
- IC50 (Jurkat): 62 nM
- IC50 (Mus musculus): 142 nM
